Hit rate of the full screen: of about 330,000 compounds, about 55 (0.02%) were called active. Only a selection was taken, and actives are over-represented in it overall. Values without a mark were called inactive.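 How the source made its calls: active means highest replicate inhibition of at least 40%; inactive means the rest.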
biological target: Golgi-associated PDZ and coiled-coil motif-containing protein (Homo sapiens) (UniProt Q9HD26); test: CAL PDZ peptide-binding inhibitors, primary screen, biochemical, fluorescence polarization, Cer-tagged CAL PDZ, HTS (AID 504414); conditions: purified CAL PDZ, TMR-peptide fluorescence polarization, 1 h; at 20 µM; stronger effect = higher value;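 further: plate controls were DMSO neutral control wells for no effect and unlabeled competitor peptide control wells for full effect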
Summary of the method: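 Read-out basis: mP drop reported as inhibition | Assay system: Tagged CAL PDZ protein CerCALP, purified | Benchmarks: Unlabelled peptide for full inhibition, DMSO wells as neutral | Schedule: 1 h incubation at room temperature before polarization reading | Buffer or medium: Sodium phosphate/NaCl buffer pH 7.4 with TCEP, IgG, Thesit | Doses: Single point, 20 µM | Measured by: Fluorescence polarization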

SMILES	inhibition
CCOc1ccc(OCC(=O)OC(C)C(=O)NC2CCCCC2C)cc1 (stereo unspecified)	-1.17%
Cc1ccc(C(=O)O)c(NC=O)c1OCc1ccccc1	-0.888%
Cc1sc2ncn(CC(=O)NCCN(C)C)c(=O)c2c1S(=O)(=O)N1CCC(C)CC1	-1.98%
CCN(CC)c1ccc(NC(=O)CCc2nnc3ccc(N4CCCCC4)nn23)c(C)c1	0.659%
CC(C)NC(=O)COCc1cc(-c2ccc3c(c2)OCO3)on1	0.0991%
Cc1cccc(NC(=O)CSc2nnc(CCNC(=O)OC(C)(C)C)o2)c1C	0.572%
COc1ccccc1C(=O)Nc1ccc(OCC(=O)N2CCCCC2)cc1	-1.71%
CN1CCN(CC(O)COCc2ccc3c(c2)OCO3)CC1 (stereo unspecified)	0.909%
CC(CN1CCCCC1)c1ccccc1 (stereo unspecified)	-0.367%
O=C1CS(=O)CN1c1ccc(Oc2ccccc2)cc1 (stereo unspecified)	-2.68%
COc1ccc(/C=N/N=C/c2c[nH]c(=O)c(C#N)c2Nc2ccccc2)cc1	-5.96%
CC(=O)Nc1ccc(-c2cn3cccnc3n2)cc1	-1.06%
Cc1ccc(S(=O)(=O)N2CCN(C)CC2)cc1C(=O)NC1CCCCC1	-0.886%
CC(NCCc1ccc(S(N)(=O)=O)cc1)C(=O)NCc1ccccc1 (stereo unspecified)	-0.747%
Cc1cccc(-n2nc3c(c2NC(=O)c2cc4ccccc4o2)CS(=O)(=O)C3)c1	-2.7%
Cc1ccc(CNC(=O)C(=O)c2cn(CC(=O)N3CCOCC3)c3ccccc23)cc1	-0.774%
CCC1([N+](=O)[O-])COC(c2ccc(C)cc2)OC1 (stereo unspecified)	-0.14%
CCOc1ccc(NC(=O)CC(Cc2ccc(Cl)cc2)C(=O)O)cc1 (stereo unspecified)	-0.804%
Cc1nc(C)c2c(c1C(F)(F)F)-c1ccccc1C2(F)F	-1.33%
CCCOP(=O)(c1ccc(N(C)C)cc1)C(O)c1cc(OC)c(OC)c(OC)c1 (stereo unspecified)	-2.28%
CCOc1ncccc1C(=O)N(CC)CC(=O)Nc1ccc(NC(C)=O)cc1	-1.13%
Cc1csc(SCC(=O)N(c2ccccc2)C(C)C)n1	-2.45%
CCc1ccc(C(=O)C(C)OC(=O)CN2C(=O)NC3(CCCC3)C2=O)cc1 (stereo unspecified)	-0.0354%

SMILES	inhibition
CCCCCCCCCCOC(=O)C[N+](C)(C)CC1CCCCC1O (stereo unspecified)	-1.83%
CCN(CC)c1ccc(C(=O)c2cnc(/N=C/N(C)C)s2)cc1	-0.472%
CCN(C(=O)Cc1nc(N)n[nH]1)C1(C(=O)Nc2ccccc2)CCCCC1	-0.615%
CCCCc1nnc(NC(=O)CSc2nc(C)cc(=O)[nH]2)s1	-0.42%
Cc1nc(-c2ccccc2)sc1-c1nnc(C2CC2)o1	-0.361%
COc1ccccc1C(=O)COC(=O)CNS(=O)(=O)c1ccc(NC(C)=O)cc1	-3.17%
COc1ccccc1C1C(C(N)=O)=C(C)Nc2nc(CCCO)nn21 (stereo unspecified)	-0.498%
CCN(C(=O)COC(=O)/C=C/c1nc2ccccc2s1)C1CCS(=O)(=O)C1 (stereo unspecified)	0.0609%
COc1ccc(Cn2c(-c3ccc(Cl)cc3)c[n+]3ccccc23)cc1	-2.82%
COc1ccc(-c2cc(C(=O)N(C)CC(=O)Nc3ccccc3Cl)c3ccccc3n2)cc1OC	-0.623%
CCOc1cc(C(=O)N(Cc2ccccc2)c2ccc(C)cc2)ccc1OCC(=O)N1CCOCC1	-0.206%
CCc1c(Nc2ccccc2Cl)nc(N)[nH]c1=O	0.824%
Cc1onc(-c2c(F)cccc2Cl)c1C(=O)N(C)CC(=O)Nc1cccc(F)c1	-1.86%
O=C(CN(CC1CCCO1)C(=O)CNS(=O)(=O)c1ccc(Cl)cc1)NCc1ccccc1 (stereo unspecified)	-2.47%
COc1ccc(CCNC(=O)c2nnc(CS(=O)(=O)c3ccccc3)o2)cc1OC	1.25%
O=C(O)C1C2C=CC(O2)C1C(=O)Nc1ccccn1 (stereo unspecified)	0.325%
Cc1cccc(NC(=O)c2ccc(OCC(=O)NCc3ccccc3)cc2)c1C	0.0994%
Nc1cc2c(cc1Br)-c1ccc(F)cc1C2=O	-0.277%
Cc1ccoc1C(=O)Nc1cccc(Oc2ccccc2)c1	-1.61%
CC(C)(C)C(=O)Nc1ccc(-c2cn3cccnc3n2)cc1	-1.11%
CCOC(=O)C1Cn2c(nc3c(c2=O)C(C)(CC)Cc2ccccc2-3)S1 (stereo unspecified)	-2.98%
COc1ccc(N(CC(=O)N2CCOCC2)S(=O)(=O)c2ccccc2)cc1Cl	-0.969%
Cc1cccc(OCCNC(=S)NC(=O)c2cccnc2)c1	-1.24%

SMILES	inhibition
Cc1cc(-n2cnc(-c3cn(C)nc3C)n2)no1	-0.598%
Cc1ccc(C)c(C(=O)COC(=O)Cn2[nH]c(=O)c3ccccc3c2=O)c1	-1.04%
Cn1c(=O)c2c(nc(N3CCOCC3)n2CCNC2=NCCC2)n(C)c1=O	0.616%
Cc1cccc(C(=O)OCC(=O)NC(C)C2CC3CCC2C3)c1O (stereo unspecified)	1.53%
Cn1cc(CCC(=O)N2CCCC(C(=O)c3ccc(C(C)(C)C)cc3)C2)cn1 (stereo unspecified)	-1.53%
NC1=NC(=O)C(Cc2cccc(Cl)c2Cl)S1 (stereo unspecified)	1.03%
O=C(NCc1ccc2c(c1)OCO2)c1cc([N+](=O)[O-])ccc1N1CCOCC1	-1.53%
CSc1ccc(Cl)c(C(=O)OCC(=O)N2CC(C)OC(C)C2)c1 (stereo unspecified)	1.25%
COc1ccccc1N(CC(=O)Nc1c(C)n(C)n(-c2ccccc2)c1=O)S(=O)(=O)c1ccccc1	0.495%
C#CCN1CC(C)/C(=N/O)CC1C (stereo unspecified)	-0.192%
C=CCOc1c2ccc(C(=O)N(CC)c3ccc(OC)cc3)cc2nn1C	-0.978%
CN(C)S(=O)(=O)c1ccc(N2CCCC2)c(C(=O)Nc2ccc(Br)cc2F)c1	0.123%
CCCCCC(=O)Nc1ccc(-c2cn3cccnc3n2)cc1	177% (active)
COc1ccccc1-n1ccnc(SCC(=O)NC2CCCCC2)c1=O	-0.307%
O=C(CCl)NNc1cccc(Cl)n1	-0.466%
COc1cc(C2C(C(=O)c3sc(C)nc3C)=C(O)C(=O)N2CCN(C)C)cc(OC)c1OC (stereo unspecified)	0.746%
O=C(OCC(=O)N1CCCCCC1)c1ccc(Br)c(S(=O)(=O)N2CCOCC2)c1	0.404%
Cc1ccc(S(=O)(=O)N(CC(O)CN2C(=O)NC(C)(C)C2=O)c2cccc([N+](=O)[O-])c2)cc1 (stereo unspecified)	-1.82%
O=c1[nH]oc(O)c1-c1ncc(C(F)(F)F)cc1Cl	-0.466%
Cc1nc(CN(C)C(=O)CC2C(=O)NCCN2Cc2ccc(F)cc2)cs1 (stereo unspecified)	-1.72%
CCCCCCCCNS(=O)(=O)CCNC1CCCCC1	-1.06%
CCCCC(CC)CNCc1cccn1CCN1CCOCC1 (stereo unspecified)	0.235%
COc1ccccc1NC(=S)N1CCN(C(c2ccccc2)c2ccccc2)CC1	0.312%

SMILES	inhibition
O=C(O)CCC(=O)Nc1ccc(OCC2CCCO2)cc1 (stereo unspecified)	-0.764%
COCCN(C(=S)Nc1ccccc1OC)C1CCN(C(C)C)CC1	61.8% (active)
C=CCN1C(=O)C(O)(CC(=O)c2ccccn2)c2ccccc21 (stereo unspecified)	0.0287%
Cc1ccc(N(CC(=O)NC2CCCCC2)C(=O)CCCC(=O)Nc2ccccn2)c(C)c1	0.671%
Cc1ccnc(NC(=O)C2CCN(S(=O)(=O)c3c(C)c(C)cc(C)c3C)CC2)c1	-2.34%
CC(=O)c1c(O)cc2n(c1=O)-c1ccc(Cl)cc1C2(C)C	-2.37%
Cc1cc(-c2csc(N)n2)c(C)n1-c1ccccc1	-2.46%
Cc1ccccc1/[N+]([O-])=C/c1ccncc1	-1.06%
Cc1ccc(C(=O)NN(CCC#N)C2=NS(=O)(=O)c3ccccc32)cc1	-0.552%
CC(C)CCN1CCN=C1N(C)C	-2.49%
O=C(NNS(=O)(=O)c1ccc(F)cc1)c1cnccn1	-2.25%
CCCCn1c(N)c(N(CCOC)C(=O)c2oc3ccc(OC)cc3c2C)c(=O)[nH]c1=O	-1.98%
COc1cc(NC(=O)c2cccs2)ccc1NC(=O)c1ccccc1Cl	52% (active)
COC(=O)c1cc(C(=O)N(Cc2ccccc2)c2ccccn2)cc([N+](=O)[O-])c1	-1.95%
O=c1c2ccccc2cnn1Cc1n[nH]c(=S)n1-c1ccccc1F	0.871%
CC(=O)c1c(C)[nH]c(C(=O)Nc2cc(S(=O)(=O)N(C)C)ccc2C)c1C	-0.89%
COc1cc(C2C3C(=O)N(c4ccccc4)C(=O)C3ON2c2ccccc2)ccc1O (stereo unspecified)	-0.569%
CCOC(=O)C1Sc2[nH]c(=O)sc2C(c2ccc(Cl)cc2)C1C(=O)OCC (stereo unspecified)	0.946%
CN(CC(O)COc1ccc(S(=O)(=O)N2CCOCC2)cc1Cl)C1CCCCC1 (stereo unspecified)	-0.337%
CC1CN(C(=S)Nc2ccc(Br)cc2Cl)CC(C)O1 (stereo unspecified)	0.196%
CCOC(=O)C(C)n1cnc2scc(-c3ccc(C)c(C)c3)c2c1=O (stereo unspecified)	-1.15%
CC(OC(=O)c1ccc(-n2cnnn2)cc1)C(=O)NCc1ccccc1 (stereo unspecified)	-0.615%

Reference: PubChem BioAssay AID504414 (Broad Institute, 2011)
